High-throughput results deposited in PubChem BioAssay by Johns Hopkins Ion Channel Center.
An excerpt weighted towards active compounds, which were near 3.8% of everything screened.
KCNK3 block – human KCNK3 channel inhibitors, primary screen, CHO cells, FluxOR thallium flux, B-score. Potassium channel subfamily K member 3 (Homo sapiens), O14649. FluxOR fluorescence; stronger effect = lower value. B-score at 10 µM. actives 0.84% (n = 340,000). AID 602410, 2012;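 active = B-score under library mean minus 4 SD, starting fluorescence ratio at most library mean plus 5 SD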;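 also: more negative B-score means stronger inhibition of thallium flux through KCNK3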
Target sequence (O14649 whole entry, looked up): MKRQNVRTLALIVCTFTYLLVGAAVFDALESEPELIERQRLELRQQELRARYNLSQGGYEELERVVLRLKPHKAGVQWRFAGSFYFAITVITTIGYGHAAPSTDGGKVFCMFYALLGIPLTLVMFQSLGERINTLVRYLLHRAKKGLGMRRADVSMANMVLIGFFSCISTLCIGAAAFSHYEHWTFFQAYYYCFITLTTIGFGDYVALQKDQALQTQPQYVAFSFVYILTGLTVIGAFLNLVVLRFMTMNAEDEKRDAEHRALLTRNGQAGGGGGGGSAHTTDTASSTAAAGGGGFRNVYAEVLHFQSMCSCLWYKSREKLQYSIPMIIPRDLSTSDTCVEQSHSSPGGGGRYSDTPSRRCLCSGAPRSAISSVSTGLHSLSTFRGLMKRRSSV
KCNK9 block – KCNK9 potassium channel inhibitors, primary screen, HEK293 cells, thallium flux. Potassium channel subfamily K member 9 (Homo sapiens), Q9NPC2. FluxOR thallium flux fluorescence; stronger effect = lower value. B-score at 10 µM. actives 1.2% (n = 310,000);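 active = ratio B-score over 3 SD below the library mean, with starting fluorescence within 5 SD of its mean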;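 also: negative B-score means less thallium flux so channel inhibition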
Target sequence (Q9NPC2 whole entry, looked up): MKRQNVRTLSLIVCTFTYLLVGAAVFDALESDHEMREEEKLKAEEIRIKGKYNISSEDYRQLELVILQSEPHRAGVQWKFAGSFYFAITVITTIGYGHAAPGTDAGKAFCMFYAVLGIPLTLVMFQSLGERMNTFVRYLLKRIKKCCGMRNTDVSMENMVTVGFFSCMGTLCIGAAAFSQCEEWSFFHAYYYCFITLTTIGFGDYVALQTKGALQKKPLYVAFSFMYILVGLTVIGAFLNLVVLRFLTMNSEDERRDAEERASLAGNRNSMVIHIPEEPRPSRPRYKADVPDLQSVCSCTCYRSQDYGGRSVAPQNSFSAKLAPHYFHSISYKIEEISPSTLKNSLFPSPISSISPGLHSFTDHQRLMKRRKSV
Kir21 inh – inhibitors of mouse Kir2.1 inward-rectifier potassium channel. HEK293-Kir2.1, FluxOR thallium flux fluorescence; stronger effect = lower value. B-score at 10 µM. actives 0.85% (n = 310,000). AID 1672, 2009;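 active = fluorescence ratio B-score at or below minus 3 SD of library scores, with starting-brightness B-score within 2 SD, cut at about -4.2 in these data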;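 also: channel flux triggered by added potassium and thallium sulfate stimulus; B-score of peak minus minimum fluorescence over baseline after thallium stimulus; more negative B-score means stronger Kir2.1 block with less thallium influx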
KCNQ1 block – inhibitors of human KCNQ1 channel, primary screen, cell-based, thallium flux, high-throughput; Potassium voltage-gated channel subfamily KQT member 1 (Homo sapiens), P51787; CHO-K1 KCNQ1, FluxOR thallium flux fluorescence; stronger effect = higher value; B-score at 10 µM; actives 1.3% (n = 310,000);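 active = compounds whose thallium flux B-score, printed positive for inhibition, exceeds three library SD while starting fluorescence stays within three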;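 also: channel opened by potassium depolarization with thallium stimulus after 20 min compound exposure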
hERG rescue – hERG rescue from dofetilide block, primary screen, cell-based, CHO-hERG, FluxOR thallium flux, dofetilide IC70. AID 1511, 2009. activation (rescue from dofetilide block), less the hit threshold, % at 10 µM. actives 0.51% (n = 310,000). Voltage-gated inwardly rectifying potassium channel KCNH2 (Homo sapiens), Q12809. dofetilide IC70 present;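 active = activation above the mean of controls blocked by dofetilide plus 5 SD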;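 also: thallium influx through hERG after potassium depolarization seen as dye fluorescence rise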
KCNQ1 pot – potentiators or activators of KCNQ1 channel, primary screen, cell-based, thallium flux, high-throughput. Potassium voltage-gated channel subfamily KQT member 1 (Homo sapiens), P51787. actives 0.35% (n = 310,000). B-score at 10 µM. CHO-K1 KCNQ1, thallium flux FluxOR fluorescence; stronger effect = higher value;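 active = fluorescence ratio B-score, a plate-corrected score, at least three library SD, with initial intensity B-score within 5 SD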
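Assay system: CHO-K1 cells stably expressing KCNQ1; Medium: assay buffer with matched DMSO; Also added: K+/Tl+ depolarizing stimulus; Dosing: single dose; Timing: dye 90 min, compound 20 min, room temperature; Measured by: kinetic FluxOR thallium fluorescence, 10-s 1-Hz baseline, 110-s post-stimulus read; Read-out: peak-minus-minimum fluorescence over initial fluorescence, negative-control normalized, B-scored.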
Of the large screens only hits and unclear results are named; the others gave an inactive call.

CC(C)C[C@H]1CN=C(Nc2ccccc2)N1CC1CCC(C(C)(C)C)CC1 (stereo not given in full)	none (no result: KCNK9 block, Kir21 inh, KCNQ1 block, hERG rescue, KCNQ1 pot)
COc1ccc(C)cc1Nc1n[n+](-c2ccccc2)c(-c2cc(OC)c(OC)cc2Br)s1	Kir21 inh -6, KCNQ1 block 7
COc1ccc(Cl)cc1NC(=O)CN(C)C(=O)c1cc2c(F)cccc2s1	KCNK3 block -8.8 (no result: KCNK9 block, Kir21 inh, KCNQ1 block, hERG rescue, KCNQ1 pot)
C=CCNC(=O)NC(=O)COC(=O)/C(C#N)=C/c1cc(C)n(CCC(C)C)c1C	none
CCCCn1c(N)c(N(CCC(C)C)C(=O)c2[nH]c(C)c(C(=O)OCC)c2C)c(=O)[nH]c1=O	none
CCCC(NC(=O)c1ccc(Br)o1)c1nc2ccccc2[nH]1 (stereo not given)	none (no result: KCNK9 block, Kir21 inh, KCNQ1 block, hERG rescue, KCNQ1 pot)
c1ccc2c(c1)CCN(c1nc(CN3CCOCC3)nc3sc4c(c13)CCCC4)C2	KCNQ1 block 6
COc1ccc(CNC(=O)c2cc(=O)c3ccccc3o2)cc1	none
COc1ccc(Cl)cc1NC(=O)C(C)N(C)Cc1ccc(C(F)(F)F)cc1 (stereo not given)	KCNK9 block -7.4
O=C(NNC(=O)c1ccncc1)Nc1ccc([N+](=O)[O-])cc1	KCNQ1 block 7
COc1ccccc1OCC#CCNC1CCCCC1C (stereo not given)	Kir21 inh -5.51
Cc1cc(O)c(C(C)C)cc1NC(=O)c1ccc(Cl)cc1	none
Cn1c(SCC(=O)Nc2ccccc2Br)nnc1-c1cnccn1	none
Clc1cccc2sc(N3CCCCC3)nc12	none
COc1ccc(Br)cc1CNC(=O)C1CCN(S(=O)(=O)N2CCCCC2)CC1	none
CCOC(=O)CSc1ccc(S(=O)(=O)N(C)C2CCCCC2)cc1[N+](=O)[O-]	KCNK3 block -10.3
COc1nccnc1NS(=O)(=O)c1ccc(NCc2cc(Br)ccc2O)cc1	none
C[C@H](CO)N1C[C@H](C)[C@@H](CN(C)C(=O)Nc2ccc(C(F)(F)F)cc2)Oc2c(NC(=O)Nc3ccc4c(c3)OCO4)cccc2C1=O	KCNK3 block -8.98 (no result: KCNK9 block, Kir21 inh, KCNQ1 block, hERG rescue, KCNQ1 pot)
O=C(c1cccs1)c1coc2ccc(O)c(CN3CCOCC3)c12	Kir21 inh -4.24
O=C(O)CCCCCNC(=O)c1ccccc1Br	hERG rescue 5.4
N=C1/C(=C/c2ccc(-c3cccc(C(=O)O)c3)o2)C(=O)N=C2SC=C(c3ccccc3)N12	KCNQ1 block 7
Cc1cc(C)c2nc(N(CCCN(C)C)C(=O)c3ccc(S(=O)(=O)N4CC(C)OC(C)C4)cc3)sc2c1 (stereo not given)	none
COC(=O)[C@@H](Cc1c[nH]c2ccccc12)NCc1cccc(B(O)O)c1	none (no result: KCNK9 block, Kir21 inh, KCNQ1 block, hERG rescue, KCNQ1 pot)
Cc1ccc(S(=O)(=O)NCCC(=O)NCC(=O)Nc2c(C)cccc2C)cc1C	none
CC(=O)Oc1ccc(C(c2ccc(OC(C)=O)cc2)c2ccccn2)cc1	Kir21 inh -4.34
CC(C)(C)c1ccc(/C=C2\Oc3cc(O)ccc3C2=O)cc1	none
O=C(Nc1ccccc1C(=O)N1CCCCC1)c1ccc(Cl)cc1Cl	none
O=C(NN1C(=O)C2C3C=CC(C3)C2C1=O)c1cccc(Cl)c1 (stereo not given)	none
CCCCN(CCCC)S(=O)(=O)c1ccc(NC(=O)c2ccc([N+](=O)[O-])cc2Cl)cc1	KCNQ1 block 7
Cc1c(/C=N/Nc2nc3ccccc3[nH]2)c2ccccc2n1C	KCNQ1 block 7
CCOc1ccc(OCCC(=O)OCC(=O)NCc2ccccc2)cc1	none
COc1ccc(C(=O)N/C(=C\c2ccco2)C(=O)NCCN2CCOCC2)cc1	none
CC(C)c1cc(NCCN2CCOCC2)n2c(nc3ccccc32)c1C#N	KCNK3 block -9.2 (no result: KCNK9 block, Kir21 inh, KCNQ1 block, hERG rescue, KCNQ1 pot)
CN(c1ccccc1)S(=O)(=O)c1cccc(NC(=O)COc2cccc([N+](=O)[O-])c2)c1	KCNK3 block -9.9 (no result: KCNK9 block, Kir21 inh, KCNQ1 block, hERG rescue, KCNQ1 pot)
COc1ccc(S(=O)(=O)N2CCN(C(=O)c3ccc([N+](=O)[O-])o3)CC2)cc1	none
Cc1ccccc1NC(=O)c1cc(C(=O)c2cc(Cl)ccc2O)cn(-c2ccccc2C)c1=O	KCNQ1 block 9
CCCn1nc(C(=O)Nc2cccc(S(=O)(=O)N(C)c3ccccc3)c2)c2ccccc2c1=O	KCNK3 block -9.22 (no result: KCNK9 block, Kir21 inh, KCNQ1 block, hERG rescue, KCNQ1 pot)
COc1ccc(/C=C2\SC(c3ccc(C)cc3)=NC2=O)cc1OC	hERG rescue 9.7
Cc1cc(C(=O)COc2cc(F)ccc2[N+](=O)[O-])c(C)n1C1CC1	hERG rescue 34.2
CCN(C(=O)CSc1nnc(NCCOC)s1)c1c(N)n(Cc2ccccc2)c(=O)[nH]c1=O	none (no result: KCNK9 block, Kir21 inh, KCNQ1 block, hERG rescue, KCNQ1 pot)
CC(C)(C)n1nnnc1C(c1cccs1)N(Cc1cccnc1)Cc1ccco1 (stereo not given)	KCNK9 block -7.16
CCOC(=O)C1=C(C)N=c2s/c(=C/c3cccc([N+](=O)[O-])c3O)c(=O)n2C1c1cc(OC)c(OC)c(OC)c1 (stereo not given)	KCNQ1 block 8
Cc1ccc(C(=O)NCC(c2ccco2)N2CCc3ccccc3C2)cc1 (stereo not given)	none
CCOC(=O)c1c(NC(C)=O)sc2c1CCC(C=O)=C2Sc1ccccc1	KCNK9 block -6.9
COc1ccc(-c2csc(Nc3cc(C)ccn3)n2)cc1OC	none
CCCCN1C2CCCC1CC(NC(=O)c1cccc(OC)c1)C2 (stereo not given)	none
O=C1OC(c2ccc3c(c2)OCO3)N(C(=O)c2ccc(Cl)c(Cl)c2)c2ccccc21 (stereo not given)	KCNK9 block -7.52
COc1cccc(NC(=O)CNS(=O)(=O)c2ccc(Cl)cc2)c1	Kir21 inh -4.24
O=C(N[C@H](Cc1ccc(Cl)cc1)C(=O)O)OCC1c2ccccc2-c2ccccc21	none
Cc1ccc2nc(/C(C#N)=C\c3ccc(N4CCCCC4)c([N+](=O)[O-])c3)[nH]c2c1	KCNQ1 block 8
CCOC(=O)c1c(-c2ccccc2)csc1NC(=O)C1CCCO1 (stereo not given)	none
Oc1c(C(c2ccccn2)N2CCC(Cc3ccccc3)CC2)cc(Cl)c2cccnc12 (stereo not given)	KCNQ1 block 13 (no result: KCNK3 block)
c1ccc(Cn2nnc3c(NCc4ccc5c(c4)OCO5)nc(C4CC4)nc32)cc1	none
N#C/C(=C/c1ccc(N2CCCC2)c([N+](=O)[O-])c1)c1nc2ccccc2[nH]1	none
CN1CCC(N(C)C(=S)NC(=O)c2cc(-c3cccc(Br)c3)nc3ccccc23)CC1	none
N#CC1(NC(=O)COc2ccccc2[N+](=O)[O-])CCCCC1	none
Cc1ccc(CCNC(=O)CN(C)S(=O)(=O)c2ccc3c(c2)n(C)c(=O)c(=O)n3C)cc1	none
S=c1nc(Cc2ccccc2)[nH]c2ccccc12	hERG rescue 44, KCNQ1 pot 48
COc1ccc(CN2CCc3c([nH]c4ccccc34)C2)cc1Br	Kir21 inh -4.3
COc1ccc(S(=O)(=O)Nc2ccc(S(=O)(=O)Nc3cc(C)nc(C)n3)cc2)cc1OC	none
